Source: PubChem
Shown are actives, neighbours in structure and some others; about 1.6% of the full set was active somewhere.
LMPTP block = LMPTP (human) inhibition; recombinant LMPTP-A, OMFP fluorogenic substrate, fluorescence intensity; actives 0.22% (n = 360,000); inhibition, % at 20 µM; AID 651560;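 active means compounds that cut the enzyme signal by at least half of the control window in the single-dose screen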;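 further: plate controls were DMSO wells with enzyme plus substrate for no effect and substrate without enzyme for full effect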
Target sequence (P24666 whole entry, looked up): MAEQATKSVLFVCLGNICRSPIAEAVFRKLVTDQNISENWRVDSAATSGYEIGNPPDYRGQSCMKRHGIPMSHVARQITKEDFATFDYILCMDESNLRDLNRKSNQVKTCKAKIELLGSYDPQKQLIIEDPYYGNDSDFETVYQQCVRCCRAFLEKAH
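test system = LMPTP-A | amount = 0.625 nM LMPTP-A final | reagent = fluorogenic phosphatase substrate OMFP at 400 µM final | incubation = 50 min at room temperature | benchmarks = no-enzyme low control, uninhibited high control | medium = Bis-Tris pH 6.0, DTT, detergent | signal = fluorescence intensity of OMFP turnover product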
Scp1 inh = Scp-1 (human) phosphatase inhibition | Q9GZU7 | Recombinant Scp1, phosphopeptide, malachite green phosphate absorbance | inhibition, % at 20 µM | actives 0.88% (n = 340,000) | AID 493091;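 active means inhibition above about 50% at 20 µM, limit read from the data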;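 further: plate controls were DMSO wells with enzyme for no effect and wells lacking enzyme for full effect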
Target sequence (Q9GZU7 76-261 limits assumed): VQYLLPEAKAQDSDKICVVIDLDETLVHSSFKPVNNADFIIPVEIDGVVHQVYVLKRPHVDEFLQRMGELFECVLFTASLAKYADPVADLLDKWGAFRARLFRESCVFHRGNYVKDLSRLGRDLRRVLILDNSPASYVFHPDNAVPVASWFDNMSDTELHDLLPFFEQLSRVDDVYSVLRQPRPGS
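Times: enzyme reaction 45 min at room temperature, colour 5 min, stabilisation 30 min. Material: SCP-1 catalytic fragment, aa 76-261. Medium: Acidic Tris acetate buffer with magnesium and detergent. Signal: colorimetric free-phosphate detection, absorbance 630 nm. Read-out basis: % inhibition of SCP-1 phosphate liberation. Reagent: Phosphorylated 17-residue peptide substrate.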
DNMT1 inh = DNMT1 (human) enzyme inhibition. DNMT1 molecular beacon, Hinp1I cleavage, fluorescence. P26358. actives 0.83% (n = 360,000). inhibition (reported as % activation of signal), % at 10 µM. AID 588458; in the data active means inhibition above about 50%
CFTR F508del cor = CFTR F508del correction in bronchial cells; CFBE cells, YFP halide quenching; stimulated with forskolin plus potentiator P3; % fluorescence drop versus neutral controls; activity (quench increase), % at 7.58 µM; actives 0.36% (n = 350,000); AID 720511;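 active means mean added fluorescence quench of at least 8% versus neutral control, with both replicates also reaching 8%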;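 further: cells transiently co-express mutant CFTR-F508del with the halide-sensitive YFP; corrector assay measuring rescue of mutant channel to the surface after 24 h compound exposure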
STEP block = STEP (human) phosphatase inhibition. P54829. recombinant STEP, OMFP fluorogenic substrate, fluorescence. inhibition, % at 20 µM. actives 0.25% (n = 360,000);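 active means inhibition at 20 µM, scaled per plate between control wells, above about 37%, limit read from the data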;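 further: 0% = DMSO with enzyme and substrate and 100% = substrate only without enzyme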
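Also added – OMFP at 25 µM · Test system – STEP tyrosine phosphatase · Technique – FITC-channel fluorescence of OMFP product · Schedule – 20 min at room temperature, dark · Evaluation – control-normalized % inhibition with plate pattern correction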
SUMO1 PPI mod = modulators of human SUMO1-mediated protein-protein interactions; actives 0.33% (n = 360,000); P63165; SUMO1 binding to a labelled peptide, TR-FRET, 1 h; inhibition, % at 20 µM; in the data active means inhibition above about 37%
Target sequence (P63165 whole entry, looked up): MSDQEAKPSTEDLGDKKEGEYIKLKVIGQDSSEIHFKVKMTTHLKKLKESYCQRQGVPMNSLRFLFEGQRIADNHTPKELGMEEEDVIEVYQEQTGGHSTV
DNMT1 interf DR = shows spectral interference in the DNMT1 beacon assay; shares compounds with DNMT1 inh; molecular beacon fluorescence, spectral interference counter-screen; IC50, µM; 200 tested, under 10 active; AID 602382; call rule not given here
DNMT1 inh conf = DNMT1 inhibition confirmation, single concentration | shares compounds with DNMT1 inh | DNMT1 molecular beacon HinP1I cleavage, fluorescence | inhibition, % at 10 µM | actives 8% (n = 2,300) | AID 602385;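 active means average inhibition of at least 30% in the single-concentration confirmation test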
Beacon interf = beacon fluorescence artifact counter-screen; shares compounds with DNMT1 inh; DNMT1 molecular beacon spectral interference counterscreen, fluorescence 485/520; activation (fluorescence interference), % at 10 µM; actives 1% (n = 2,300);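 active means activation of at least 30% at 10 µM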;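 further: DNMT1 catalytic domain with a HinP1I cleavage step and a FAM/dabcyl DNA beacon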
Numbers without * were called inactive.

Screening CCN1/C(=C\C=C2\C(=O)N(c3ccccc3)C(=S)N2C)Sc2ccccc21 returned LMPTP block 16, Scp1 inh 14, DNMT1 inh 55*, CFTR F508del cor 1, STEP block 7, SUMO1 PPI mod -20, DNMT1 inh conf 2 and Beacon interf 0.
Screening Cc1ccc(-n2cccc2/C=C2/C(=N)N3C(=NC2=O)SN=C3S(C)(=O)=O)cc1 returned LMPTP block 10, Scp1 inh 31, DNMT1 inh 76*, STEP block 4, SUMO1 PPI mod -6, DNMT1 inh conf 19 and Beacon interf 2.
Screening O=C(C[C@@H]1CC[C@H]2[C@@H](COC[C@H](O)CN2S(=O)(=O)c2cccc(F)c2)O1)NCCCN1CCOCC1 returned CFTR F508del cor -3.
For O=C(Cc1cccnc1)N1CC(=O)N2[C@@H](CO)[C@H](c3ccc(C4=CCCC4)cc3)[C@@H]2C1 the results were CFTR F508del cor 1.
For COCCNC(=S)N/N=C(\C)c1ccc(OC(F)F)cc1 the results were LMPTP block 0, Scp1 inh -11, DNMT1 inh 62*, CFTR F508del cor 1, STEP block 1, SUMO1 PPI mod -10, DNMT1 inh conf 0 and Beacon interf 3.
`CN1CCN(CCCNc2nc3ccccc3c3nc(-c4ccccc4)nn23)CC1` gave LMPTP block -7, Scp1 inh -9, DNMT1 inh 14, CFTR F508del cor 1, STEP block 3 and SUMO1 PPI mod -16.
For Cc1ccc(S(=O)(=O)Nc2ccc3c(c2)C(=O)N([C@H](C)CO)C[C@@H](C)[C@@H](CN(C)S(=O)(=O)c2cccs2)O3)cc1 the results were CFTR F508del cor -1.
Screening COc1cccc(C#Cc2ccc([C@@H]3[C@H](CO)N4C(=O)CN(S(=O)(=O)c5ccccc5C)C[C@@H]34)cc2)c1 returned CFTR F508del cor 3.
`CC1CCCCN1S(=O)(=O)c1ccc(S(=O)(=O)N2CCN(c3ccc(F)cc3)CC2)cc1` (stereo not drawn) gave LMPTP block -3, Scp1 inh -4, DNMT1 inh 52*, STEP block 1, SUMO1 PPI mod 2, DNMT1 inh conf 3 and Beacon interf 3.
O=C(C[C@@H]1CC[C@H]2[C@@H](COC[C@@H](O)CN2CC2CCOCC2)O1)N1CCOCC1 was read as CFTR F508del cor 1.
Screening CCOC(=O)c1sc(Nc2nc(C)cc(OC)n2)nc1C returned LMPTP block 1, Scp1 inh -3, DNMT1 inh 2, CFTR F508del cor -1, STEP block -1 and SUMO1 PPI mod 1.
Cc1ccc(-c2nnn3c2nc(NC(C)C)c2ccccc23)cc1 was read as LMPTP block 6, Scp1 inh -10, DNMT1 inh 8, CFTR F508del cor 3, STEP block -1 and SUMO1 PPI mod -24.
Screening Cc1[nH]c2ccccc2c1N=Nc1ccc(F)cc1 returned LMPTP block 2, Scp1 inh 9, DNMT1 inh -13, CFTR F508del cor -3, STEP block -2 and SUMO1 PPI mod -8.
For Cc1noc(C)c1S(=O)(=O)Nc1ccc2c(c1)C(=O)N([C@H](C)CO)C[C@H](C)[C@@H](CN(C)Cc1ccccc1)OCCCC[C@H](C)O2 the results were CFTR F508del cor 2.
`COc1ccc(S(=O)(=O)Nc2cccc3c2O[C@@H](CN(C)S(C)(=O)=O)[C@@H](C)CN([C@H](C)CO)C3=O)cc1` gave CFTR F508del cor 1.
For COc1ccc(CCNc2ccc(C(CC(N)=O)NC(=O)Cc3cccc4ccccc34)cc2[N+](=O)[O-])cc1 (stereo not drawn) the results were LMPTP block 3, Scp1 inh -8, DNMT1 inh 34, CFTR F508del cor 0, STEP block 2 and SUMO1 PPI mod -18.
For c1ccc(OCCCCn2cnc3ccccc32)cc1 the results were LMPTP block 0, Scp1 inh 1, DNMT1 inh 74*, STEP block 3, SUMO1 PPI mod -1, DNMT1 inh conf 2 and Beacon interf 5.
CO[C@@H]1CN(C)C(=O)c2ccc(NS(C)(=O)=O)cc2OC[C@H](C)NC[C@@H]1C was read as CFTR F508del cor 0.
Screening O=C(Cc1cccs1)Nc1ccc(S(=O)(=O)Nc2ncccn2)cc1 returned LMPTP block 6, Scp1 inh 25, DNMT1 inh 68*, STEP block -3, SUMO1 PPI mod 10, DNMT1 inh conf 13 and Beacon interf 0.
For Cc1ccc(-c2nc3ncccc3o2)cc1NC(=O)Cc1ccc(Cl)cc1 the results were LMPTP block -1, Scp1 inh -12, DNMT1 inh 76*, STEP block -4, SUMO1 PPI mod 1, DNMT1 inh conf 3 and Beacon interf 4.
Screening O=C(c1ccccn1)N1CC2(C1)[C@@H](c1ccccc1)[C@@H](CO)N2C(=O)C1CCCC1 returned CFTR F508del cor 2.
`COc1ccc(NC(=S)N2CCC(C(=O)c3ccc(C)cc3)CC2)cc1` gave LMPTP block 1, Scp1 inh -2, DNMT1 inh 81*, CFTR F508del cor 1, STEP block 3, SUMO1 PPI mod 5, DNMT1 inh conf 2 and Beacon interf 3.
`O=C(CCN1C(=O)/C(=C\c2ccco2)SC1=S)Nc1ccc(C(=O)O)c(O)c1` gave LMPTP block 23, Scp1 inh 80*, DNMT1 inh 91*, CFTR F508del cor -2, STEP block 43*, SUMO1 PPI mod 66*, DNMT1 inh conf 16 and Beacon interf 0.
`C=CCC[C@@H](Cc1ccc(F)cc1)C(=O)OC[C@@H](Cc1c[nH]c2ccccc12)NC(=O)[C@@H](CC=C)CC(=O)N[C@H](CO)Cc1ccccc1` gave LMPTP block 60*, Scp1 inh -11, DNMT1 inh 74*, CFTR F508del cor -2, STEP block 2, SUMO1 PPI mod 8, DNMT1 inh conf 10 and Beacon interf 9.
N#C[C@H]1[C@H](c2ccc(C#Cc3ccccc3F)cc2)[C@H](CO)N1C(=O)c1cccnc1 was read as CFTR F508del cor 0.
